From ChEMBL document CHEMBL1140960, “Synthesis of amide and urea derivatives of benzothiazole as Raf-1 inhibitor” (2008) come the findings set out here.

In one assay the test system is SK-HEP1. Description: Antiproliferative activity against human SKHEP1 cells by SRB assay. In kind it is functional. The gist of the method:
(§1)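 Cells from exponential-phase cultures were trypsinized, counted and plated. Fixation used cold 10% TCA for 1 h at 4 °C, then water washes. Staining was 0.1% SRB in 1% acetic acid for at least 15 min, followed by 1% acetic acid rinses. Dye was solubilized in 10 mM unbuffered Tris base and absorbance read at 540 nm.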

A further assay concerns NUGC-3. Description: Antiproliferative activity against human NUGC3 cells by SRB assay. It counts as functional. The gist of the method:
as §1
In general terms: In SRB staining, fixed cells bind dye roughly in proportion to their protein.

For a further assay, the system named is MDA-MB-231. The experiment in a line: Antiproliferative activity against human MDA-MB-231 cells by SRB assay. In kind it is functional. The gist of the method: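 Trypsinized exponential-phase cells were plated at densities chosen for exponential growth over a 5-day assay. Cells were fixed with cold 10% TCA for 1 h at 4 °C, water-washed, stained at least 15 min with 0.1% SRB in 1% acetic acid, and rinsed with 1% acetic acid. Bound dye was solubilized in 10 mM unbuffered Tris base and OD read at 540 nm.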

Assay [1] addresses RAF proto-oncogene serine/threonine-protein kinase (Homo sapiens) (UniProt P04049). The experiment in a line: Inhibition of Raf1 at 50 uM by liquid scintillation counting. In outline: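 Raf-1 and its substrate MEK were diluted together in buffer (20 mM MOPS pH 7.2, 25 mM β-glycerol phosphate, 5 mM EGTA, 1 mM orthovanadate, 1 mM DTT), with compound in 1% final DMSO. Reaction was started with [γ-33P]ATP (1000–3000 dpm/pmol) and run at 32 °C, usually 22 min. Samples went to phosphocellulose mats, were washed with 1% phosphoric acid and counted by scintillation; % inhibition is the mean of three experiments.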

≈ marks a conversion by molar mass, not a printed value. Calls of active or inactive are those of the source. The rule behind the calls is not given here.

RAF proto-oncogene serine/threonine-protein kinase (Homo sapiens), sequence (P04049 whole entry): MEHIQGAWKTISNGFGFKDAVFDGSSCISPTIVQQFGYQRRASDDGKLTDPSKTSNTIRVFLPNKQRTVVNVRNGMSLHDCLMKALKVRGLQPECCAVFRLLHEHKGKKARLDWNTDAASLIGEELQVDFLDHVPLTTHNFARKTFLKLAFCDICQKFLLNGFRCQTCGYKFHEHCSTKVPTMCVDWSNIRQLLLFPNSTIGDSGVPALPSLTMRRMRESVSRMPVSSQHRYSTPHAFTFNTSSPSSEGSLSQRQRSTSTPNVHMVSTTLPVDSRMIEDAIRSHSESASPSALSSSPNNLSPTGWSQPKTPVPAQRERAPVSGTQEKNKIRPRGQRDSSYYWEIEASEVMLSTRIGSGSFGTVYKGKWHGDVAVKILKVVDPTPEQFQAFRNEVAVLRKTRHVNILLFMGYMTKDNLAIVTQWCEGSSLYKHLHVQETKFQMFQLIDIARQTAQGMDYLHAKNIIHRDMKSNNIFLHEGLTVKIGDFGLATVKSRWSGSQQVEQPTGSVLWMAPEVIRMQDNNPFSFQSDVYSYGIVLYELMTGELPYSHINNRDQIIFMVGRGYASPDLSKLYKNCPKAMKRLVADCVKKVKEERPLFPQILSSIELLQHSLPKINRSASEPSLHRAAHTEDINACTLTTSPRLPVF

Take `COc1cccc2c1C(=O)c1c(O)c3c(c(O)c1C2=O)C[C@@](O)(C(=O)CO)C[C@@H]3O[C@H]1C[C@H](N)[C@H](O)[C@H](C)O1` [DOXORUBICIN]: the GI50 (in general, the concentration at which growth is held to half of that of the control) was determined as 0.07 µg/mL (≈ 0.129 µM) in the assay on SK-HEP1, 0.11 µg/mL (≈ 0.202 µM) in the assay on NUGC-3 and 0.39 µg/mL (≈ 0.718 µM) in the assay on MDA-MB-231.
In the case of `COc1ccc(C(=O)Nc2nc3cc(C)cc(C)c3s2)cc1`, the concentration for 50% growth inhibition (GI50) is > 10 µg/mL in the assay on SK-HEP1, > 10 µg/mL in the assay with NUGC-3 and 1.03 µg/mL (≈ 3.3 µM) in the assay on MDA-MB-231.
In the case of `O=C(Nc1ccccc1)Nc1nc2ccc(F)cc2s1`, the 50% growth inhibitory concentration (GI50) in the assay with SK-HEP1, in the assay on NUGC-3 and in the assay on MDA-MB-231 was > 10 µg/mL each time.
Consider `Cc1cc2nc(NC(=O)Nc3ccccc3C)sc2cc1C`, for which the GI50 with SK-HEP1 was found to be 0.18 µg/mL (≈ 0.578 µM); with NUGC-3, 0.18 µg/mL (≈ 0.578 µM); in the assay on MDA-MB-231 it was 0.1 µg/mL (≈ 0.321 µM). In addition, the inhibition (in general, the relative decrease from the control value, in per cent) in assay [1] came to 14.9%.
Take `COc1ccc(C(=O)Nc2nc3c(OC)cccc3s2)cc1`: the concentration for 50% growth inhibition (GI50) was found to be 2.11 µg/mL (≈ 6.71 µM) in the assay with SK-HEP1, 3.46 µg/mL (≈ 11 µM) in the assay on NUGC-3 and 1.25 µg/mL (≈ 3.98 µM) with MDA-MB-231. Also, in assay [1], the inhibition came out at 7.8%.
For `COc1cccc2sc(NC(=O)c3ccc([N+](=O)[O-])cc3)nc12`, the GI50 in the assay with SK-HEP1, in the assay on NUGC-3 and in the assay with MDA-MB-231 was > 10 µg/mL throughout.
With `COc1ccc2sc(NC(=O)c3ccc(C#N)cc3)nc2c1`, the GI50 in the assay on SK-HEP1, in the assay on NUGC-3 and in the assay on MDA-MB-231 was > 10 µg/mL in each case.
In the case of `COc1cccc2sc(NC(=O)c3ccc(C#N)cc3)nc12`, the concentration for 50% growth inhibition (GI50) with SK-HEP1, in the assay with NUGC-3 and in the assay on MDA-MB-231 was > 10 µg/mL in each case.
Take `COc1ccc(C(=O)Nc2nc3cc(OC)ccc3s2)cc1`: the 50% growth inhibitory concentration (GI50) in the assay with SK-HEP1, in the assay on NUGC-3 and in the assay with MDA-MB-231 was > 10 µg/mL throughout.
Regarding `O=C(Nc1cccc([N+](=O)[O-])c1)Nc1nc2ccc(F)cc2s1`, the values for the GI50 in the assay with SK-HEP1, with NUGC-3 and in the assay with MDA-MB-231 were 1.96 µg/mL (≈ 5.9 µM), 0.83 µg/mL (≈ 2.5 µM) and 0.89 µg/mL (≈ 2.68 µM), respectively. Also, the inhibition in assay [1] was 7.9%.
As for `Cc1cc(C)c2sc(NC(=O)c3ccc(C(F)(F)F)cc3)nc2c1`, the GI50 in the assay on SK-HEP1 was determined as 1.36 µg/mL (≈ 3.88 µM); in the assay with NUGC-3, 1.4 µg/mL (≈ 4 µM); in the assay on MDA-MB-231 it was 0.45 µg/mL (≈ 1.28 µM). In addition, the result in assay [1] was inactive.
As for `Cc1ccc(C(=O)Nc2nc3cc(C)cc(C)c3s2)cc1`, the results for the GI50 with SK-HEP1, with NUGC-3 and with MDA-MB-231 were 2.17 µg/mL (≈ 7.32 µM), 2.37 µg/mL (≈ 8 µM) and 0.44 µg/mL (≈ 1.48 µM), respectively.
For `O=C(Nc1cccc([N+](=O)[O-])c1)Nc1nc2ccc(Cl)cc2s1`, the GI50 in the assay with SK-HEP1 came out at 2.21 µg/mL (≈ 6.34 µM); in the assay with NUGC-3, 1.03 µg/mL (≈ 2.95 µM); with MDA-MB-231, 0.82 µg/mL (≈ 2.35 µM). For the same compound, the outcome in assay [1] was inactive.
As to `O=C(Nc1nc2ccc(F)cc2s1)Nc1ccccc1F`, the GI50 with SK-HEP1, with NUGC-3 and with MDA-MB-231 was > 10 µg/mL in each case.
Take `Cc1ccccc1NC(=O)Nc1nc2ccc(F)cc2s1`: the GI50 with SK-HEP1, in the assay on NUGC-3 and with MDA-MB-231 was > 10 µg/mL in each case.
With `COc1ccc2sc(NC(=O)c3ccc(C)cc3)nc2c1`, the GI50 with SK-HEP1, with NUGC-3 and with MDA-MB-231 was > 10 µg/mL in each case.
`Cc1cc(C)c2sc(NC(=O)c3ccc(C#N)cc3)nc2c1`: the concentration for 50% growth inhibition (GI50) in the assay with SK-HEP1 amounted to 1.18 µg/mL (≈ 3.84 µM); in the assay with NUGC-3 it was 0.62 µg/mL (≈ 2.02 µM); in the assay with MDA-MB-231, 0.48 µg/mL (≈ 1.56 µM). In addition, in assay [1], the result was inactive.
Consider `O=C(Nc1nc2ccc([N+](=O)[O-])cc2s1)c1ccc(C(F)(F)F)cc1`, for which the GI50 in the assay with SK-HEP1 is 2.1 µg/mL (≈ 5.72 µM); in the assay on NUGC-3, 1.65 µg/mL (≈ 4.49 µM); in the assay on MDA-MB-231, 1.89 µg/mL (≈ 5.15 µM).
In the same order, the values of `COc1ccc2sc(NC(=O)c3ccc([N+](=O)[O-])cc3)nc2c1` are > 10 µg/mL, > 10 µg/mL and > 10 µg/mL.
With `O=C(Nc1nc2ccc(C(F)(F)F)cc2s1)c1ccc([N+](=O)[O-])cc1`, the GI50 in the assay with SK-HEP1, in the assay with NUGC-3 and in the assay with MDA-MB-231 was > 10 µg/mL in each case.
Take `COc1cccc2sc(NC(=O)c3ccc(C)cc3)nc12`: the GI50 was 2.01 µg/mL (≈ 6.74 µM) with SK-HEP1, > 10 µg/mL with NUGC-3 and 0.86 µg/mL (≈ 2.88 µM) in the assay on MDA-MB-231. In assay [1], this compound yielded an inhibition of 37%.
`COc1ccc(NC(=O)Nc2nc3ccc(F)cc3s2)cc1`: the GI50 with SK-HEP1, with NUGC-3 and in the assay with MDA-MB-231 was > 10 µg/mL in each case.
As for `COc1ccc2nc(NC(=O)c3ccc(C)cc3)sc2c1`, the GI50 in the assay on SK-HEP1, with NUGC-3 and in the assay on MDA-MB-231 was > 10 µg/mL each time.
Turning to `COc1ccc2sc(NC(=O)c3ccc(C(F)(F)F)cc3)nc2c1`, the GI50 in the assay on SK-HEP1, with NUGC-3 and with MDA-MB-231 was > 10 µg/mL each time.
Consider `Cc1ccc2nc(NC(=O)Nc3cccc([N+](=O)[O-])c3)sc2c1`, for which the GI50 with SK-HEP1, with NUGC-3 and in the assay with MDA-MB-231 was > 10 µg/mL each time.
For `Cc1cc(C)c2sc(NC(=O)c3ccc([N+](=O)[O-])cc3)nc2c1`, the GI50 worked out at 1.74 µg/mL (≈ 5.32 µM) in the assay on SK-HEP1, 1.32 µg/mL (≈ 4.03 µM) with NUGC-3 and 0.29 µg/mL (≈ 0.886 µM) in the assay with MDA-MB-231. Moreover, the outcome in assay [1] was inactive.
Take `COc1cccc2sc(NC(=O)c3ccc(C(F)(F)F)cc3)nc12`: the GI50 in the assay with SK-HEP1, with NUGC-3 and in the assay on MDA-MB-231 was > 10 µg/mL each time.
